Compound activity: PubChem BioAssay, several laboratories
NadD block: NadD (S. aureus) enzyme inhibition | purified NadD enzyme, colorimetric absorbance read-out | 0.78% of 360,000 active | inhibition, % at 20 µM; in the data active = inhibition above about 26%
ABHD5-PLIN5 inh: inhibitors of human ABHD5-perilipin-5 interaction; Q00G26+Q8WTS1; Split G. princeps luciferase complementation, luminescence, 4 h; inhibition, % at 4 µM; 0.78% of 360,000 active;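 active = inhibition above the mean inhibition across every tested compound plus 3 SD, cut at about 22% in these data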;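 note: 0% = DMSO only wells and the 100% control is not disclosed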
Target sequence (Q00G26 whole entry, looked up): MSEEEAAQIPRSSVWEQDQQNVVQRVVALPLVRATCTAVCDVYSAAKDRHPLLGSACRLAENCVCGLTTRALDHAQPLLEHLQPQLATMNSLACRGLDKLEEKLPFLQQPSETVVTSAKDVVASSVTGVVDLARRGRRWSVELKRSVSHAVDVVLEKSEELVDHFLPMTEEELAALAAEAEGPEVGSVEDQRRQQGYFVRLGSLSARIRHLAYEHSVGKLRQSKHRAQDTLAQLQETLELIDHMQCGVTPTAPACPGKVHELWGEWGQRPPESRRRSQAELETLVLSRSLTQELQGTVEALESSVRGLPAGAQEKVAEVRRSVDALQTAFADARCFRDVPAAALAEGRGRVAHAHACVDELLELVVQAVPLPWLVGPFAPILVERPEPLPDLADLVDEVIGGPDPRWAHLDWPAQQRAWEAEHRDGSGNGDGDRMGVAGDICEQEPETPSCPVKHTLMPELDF
Target sequence (Q8WTS1 whole entry, looked up): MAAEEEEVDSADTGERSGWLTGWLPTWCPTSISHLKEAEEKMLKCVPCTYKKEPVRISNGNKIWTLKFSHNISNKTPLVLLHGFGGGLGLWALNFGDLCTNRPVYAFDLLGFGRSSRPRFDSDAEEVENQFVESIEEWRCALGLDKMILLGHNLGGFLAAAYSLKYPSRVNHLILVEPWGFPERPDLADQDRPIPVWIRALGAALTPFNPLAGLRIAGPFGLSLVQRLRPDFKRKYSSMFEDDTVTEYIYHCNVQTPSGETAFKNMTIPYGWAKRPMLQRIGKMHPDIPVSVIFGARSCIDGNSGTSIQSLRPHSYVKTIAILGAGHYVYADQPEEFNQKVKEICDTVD
core dimer inh: blocks dimerization of HCV core protein; inhibition, % at 5 µM; 0.33% of 300,000 active; TR-FRET GST/Flag-core106 dimerization, 1536-well; AID 1899;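 active = inhibition above the mean of all tested compounds plus 3 SD, set per screening campaign, cut at about 45% in these data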
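Test system: GST/Flag-tagged HCV core106 proteins; Medium: KF-containing HEPES buffer, pH 7.45, DTT, CHAPS, BSA; Times: compound-protein-antibody incubation 4 h at 22.5 °C; Detection: TR-FRET 671 and 617 nm emission; Benchmarks: wells lacking GST-core106 and wells with excess unlabelled core106.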
rCAG RNA binder: molecules binding r(CAG) RNA repeats. r(CAG) RNA repeat, TO-PRO-1 dye displacement fluorescence. inhibition, % at 3 µM. 1.3% of 370,000 active. AID 651821;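 active = inhibition above the plate cutoff, the mean of all test compounds on that plate plus 3 SD, cut at about 35% in these data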;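 note: 0% = DMSO alone and 100% = 100 µM mitoxantrone as full dye displacement; higher means more dye released from RNA so lower well fluorescence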
rCAG bind conf: r(CAG) RNA repeat binding, confirmation | shares compounds with rCAG RNA binder | TO-PRO-1 dye displacement fluorescence | inhibition, % at 3 µM | 70% of 4,300 active | AID 652065;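 active = inhibition above a per-plate cutoff, the mean inhibition of sample wells plus 3 SD, cut at about 35% in these data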;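 note: loss of TO-PRO-1 fluorescence as compound displaces dye from 1x1 AA loop RNA; 0% = DMSO only wells and 100% = 100 µM mitoxantrone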
DNA CAG counter: disrupts DNA CAG TO-PRO-1 complex, flagging rCAG hits; AID 652068; d(CAG) DNA oligo TO-PRO-1 dye displacement, fluorescence; shares compounds with rCAG RNA binder; inhibition, % at 3 µM; 94% of 4,300 active;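 active = inhibition above its plate's cutoff, the mean test-well inhibition plus 3 SD, cut at about 4.8% in these data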;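 note: 0% = DNA dye mix with DMSO and 100% = 100 µM mitoxantrone; hits displace the dye from DNA and so lower well fluorescence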
DNA CAG DR: DNA CAG dye complex inhibition, dose response counter-screen | shares compounds with rCAG RNA binder | DNA CAG/GTC duplex TO-PRO-1 dye displacement fluorescence | IC50, µM | 20% of 250 active; in the data active = IC50 below about 10 µM
* = called active by the depositor; i = inactive; . = no result given. Most compounds without a hit are left out; they make up all but 2.6% or so of the library.

SMILES	NadD block	ABHD5-PLIN5 inh	core dimer inh	rCAG RNA binder	rCAG bind conf	DNA CAG counter	others
O=C(NNc1nc2c(F)cccc2s1)c1ccc(F)cc1	-8	-7	-2	3	.	.
O=C(/C=C/c1cccs1)NC(=S)Nc1ccc(S(=O)(=O)Nc2ccccc2C(F)(F)F)cc1	15	1	40	56*	70*	32*	DNA CAG DR=i
CC(C)CCN1C(=O)c2ccc(C(=O)Nc3cc(C(=O)O)cc(C(=O)O)c3)cc2C1=O	-6	0	.	30	.	.
O=S(=O)(Nc1ccc(S(=O)(=O)Nc2ccccc2)cc1)c1ccccc1	1	2	3	23	.	.
CCCN(CC1CC1)c1c2c(nc3ncnn13)CCCC2	.	.	.	0	.	.
Oc1ccc(/C=N/N(c2ccccc2)c2ccccc2)c(O)c1O	37*	-7	52*	43*	52*	28*
CSc1ccc(/C=C/C(=O)NC(=O)c2ccccc2O)cc1	0	1	8	38*	26	8.7*
COCCCNC(=O)C[C@H]1C[C@@]2(C(=O)OC)C(=C[C@H](COCc3ccccc3)O[C@@H]2C)N(Cc2ccco2)C1=O	.	.	.	3	.	.
Cc1ccc(-c2cc(NC(=O)Cc3c(C)[nH]c4ccccc34)ccc2Nc2cccnc2)cc1	.	.	.	12	.	.
O=C(/C=C/[C@H]1O[C@@H](n2ccc(=O)[nH]c2=O)[C@H](O)[C@@H]1O)NCCN1CCCCC1	0	5	.	2	.	.
O=C(O)c1cccc(NC(=O)c2cn(-c3ccccc3)nc2-c2cccc(Br)c2)c1	8	-4	15	87*	82*	50*
Cc1ccc(C(=O)Nc2scc(-c3ccccc3)c2C(=O)O)cc1	-1	4	-1	51*	34	8.8*
O=C(COc1cc2oc(=O)cc(-c3ccccc3)c2cc1Cl)NC(Cc1c[nH]c2ccc(O)cc12)C(=O)O (configuration not stated)	4	1	-4	42*	62*	24*
Cc1cccc2nc(-c3ccccc3)c(-c3ccc(CN4CCC(n5cc(-c6ccccc6)[nH]c5=O)CC4)cc3)nc12	.	.	.	11	.	.
Cc1cc(NS(=O)(=O)c2ccc(NC(=O)Nc3cccc(C(F)(F)F)c3)cc2)no1	3	-8	12	50*	53*	20*
COc1ccc(-n2c(SCC(=O)Nc3ccc(S(=O)(=O)Nc4nccs4)cc3)nnc2-c2ccco2)cc1	.	.	.	74*	69*	30*
O=C(NC(=S)Nc1sc2c(c1C(=O)O)CCCC2)c1ccccc1	8	5	3	72*	56*	20*
COc1ccc(-c2nn(-c3ccccc3)cc2CNC[C@H]2O[C@@H](n3cnc4c(=O)[nH]c(N)nc43)[C@H](O)[C@@H]2O)cc1	8	-3	.	16	.	.
CC(=O)N(\C=C/C=C/C=C1\Sc2ccccc2C1=O)c1ccccc1	19	14	1	45*	14	11*
Cc1ccccc1-c1ccc2c(c1)[C@@H]1C[C@H](N(C)S(=O)(=O)c3ccc(Cl)cc3)[C@H]([C@H](C)O)CN1CC2	.	.	.	6	.	.
Cc1ccc(N2NC(=O)/C(=C/c3ccc(-c4ccc(Cl)c(C(=O)O)c4)o3)C2=O)cc1	4	1	-9	21	.	.
Cc1ccc(N=C2NC(=O)/C(=C\c3ccco3)S2)cc1	3	10	11	42*	34	15*
CCOc1cc(C(=O)Nc2ccc(S(=O)(=O)Nc3cc(C)on3)cc2)cc(OCC)c1OCC	1	-6	13	41*	34	8.4*
Cc1nnc(SC(C(=O)Nc2ccc(Cl)c([N+](=O)[O-])c2)c2ccccc2)[nH]c1=O (configuration not stated)	-3	-5	4	61*	40*	12*
Cc1cc(Oc2cccnc2)ccc1NC(=O)Cc1cn(C)c2ccccc12	.	.	.	6	.	.
SMILES	NadD block	ABHD5-PLIN5 inh	core dimer inh	rCAG RNA binder	rCAG bind conf	DNA CAG counter	others
Cc1ccc(S(=O)(=O)N2[C@@H](c3cccc(C)c3)C(C(=O)O)=C[C@H]2CC2CCCC2)cc1	-1	11	.	49*	52*	18*
O=c1oc2ccccc2c2oc3cc(O)c(O)cc3c12	3	0	5	41*	53*	28*
CN1CCN(C2=Cc3ccccc3Sc3cc(F)c(F)cc32)CC1	-7	13	1	-2	.	.
Cc1cccc(C(=O)Nc2sc3c(c2C(=O)O)CCCC3)c1	-1	2	-1	41*	32	9.3*
CC(C)(C)OC(=O)/C=C/[C@@H](CC1CCCC1)Sc1ccc(C(C)(C)C)cc1	.	.	.	0	.	.
Cc1cccc(NC(=O)c2cccc(S(=O)(=O)Nc3ccccc3C(=O)O)c2)c1	-5	0	-1	52*	32	7.5*
CC(=O)NS(=O)(=O)c1ccc(NC(=O)c2cccc(S(=O)(=O)N3CCc4ccccc43)c2)cc1	-5	-3	2	42*	40*	13*
Cc1nn(-c2cccc(Cl)c2)c2c1C(c1ccncc1)C(C#N)=C(N)O2 (configuration not stated)	4	-11	0	36*	27	5.2*
CC(c1ccccc1)c1nnc(NC(=O)Nc2ccccc2)s1 (configuration not stated)	1	-9	-5	43*	25	17*
Cc1ccc(SCC(=O)N2CCOCC2)cc1	-1	-5	0	40*	1	2
COc1c(/C=C2\SC(=Nc3ccccc3Cl)NC2=O)cccc1[N+](=O)[O-]	9	0	1	37*	71*	29*	DNA CAG DR=i
Cc1cc(C(c2ccc(C)o2)c2ccc(C)o2)c(O)c([N+](=O)[O-])c1	12	7	11	54*	18	8.5*
Nc1c(Br)cc(Br)c2c1C(=O)c1c(cccc1S(=O)(=O)O)C2=O	-1	3	.	43*	48*	13*
Cc1ccccc1S(=O)(=O)N1C(c2ccc(Cl)c(Cl)c2)CC=C(C(=O)O)C1c1cccc(Br)c1 (configuration not stated)	.	-1	.	86*	85*	57*
CC(C)(C)c1ccc(CC(=O)N2CCC2(C)C(=O)NS(=O)(=O)c2cccc(Cl)c2)cc1 (configuration not stated)	3	3	.	55*	49*	16*
O=C(NCc1ccccc1)[C@@H]1CCCN1C(=O)[C@H]1CCCN1C(=O)c1ccccc1C(F)(F)F	.	.	.	-3	.	.
COc1cc(C(O)c2nc(-c3cccc4cccnc34)cs2)ccc1F (configuration not stated)	3	-4	.	2	.	.
CCOC(=O)c1ccc(N2CSC3=C(C#N)C(c4ccc(OC)cc4OC)CC(=O)N3C2)cc1 (configuration not stated)	3	-5	12	21	.	.
CN(C)CCN(Cc1ccccc1)C(c1ccnc2ccccc12)c1nnnn1-c1ccc2c(c1)OCCO2 (configuration not stated)	-10	1	.	1	.	.
